Results on five compounds are retold here after ChEMBL document CHEMBL1142175, “Activities of antimicrobial peptides and synergy with enrofloxacin against Mycoplasma pulmonis” (2007).

Experiment [1] relates to Mycoplasma pulmonis. The experiment in a line: Antibacterial activity against 10^6 CFU/ml Mycoplasma pulmonis MpUR1.1 after 48 hrs. Format: functional. As to conditions: Mycoplasmopsis pulmonis. The method in brief:
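Mycoplasmas seeded at 10^6 CFU/ml in Hayflick medium with 5% horse serum, with twofold serial drug dilutions (0.4 to 100 µM). Growth was followed by phenol red colour change. MIC was the lowest concentration giving complete growth inhibition at 48 h. Triplicate.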

The test system of experiment [2] is Mycoplasma pulmonis. Kind of experiment: Antibacterial activity against 10^6 CFU/ml Mycoplasma pulmonis MpUR1.1 assessed as viable cell count after 2 hrs. As to conditions: Mycoplasmopsis pulmonis. Format: functional. The method in brief:
(§1)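 For bactericidal testing, cells were exposed to peptides for 2 h or enrofloxacin for 24 h, then plated on solid medium at 37°C under anaerobic conditions. Colonies were read after 4 to 5 days. MBC was the lowest concentration killing 99.9% of cells. Triplicate.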

The subject of experiment [3] is Mycoplasma pulmonis. Kind of experiment: Ratio of MBC to MIC for Mycoplasma pulmonis MpUR1.1. It is filed as functional, Mycoplasmopsis pulmonis. The method in brief: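 MIC came from broth microdilution at 10^6 CFU/ml in Hayflick medium with 5% horse serum. Twofold dilutions ran from 0.4 to 100 µM, with phenol red read-out at 48 h. MBC came from plating after exposure (peptides 2 h, enrofloxacin 24 h) on solid medium at 37°C under anaerobic conditions. MBC was the concentration killing 99.9% of cells, with colonies read at 4 to 5 days.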

In experiment [4] the test system is Mycoplasma pulmonis. Kind of experiment: Antibacterial activity against 10^6 CFU/ml log-phase Mycoplasma pulmonis MpUR1.1 assessed as viable cell count at 6.25 uM after 1 hr relative to control. It is filed as functional, Mycoplasmopsis pulmonis. The method in brief: (§2)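 Time-kill on log-phase cells, about 10^6 CFU/ml in Hayflick broth, exposed to a single drug concentration at 37°C. Aliquots were taken at 1, 2 or 24 h, serially diluted and plated for viable counts. Counts were expressed as percent of the untreated culture. Values are the mean of two independent experiments.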

Experiment [5] relates to Mycoplasma pulmonis. The experiment in a line: Antibacterial activity against 10^6 CFU/ml growth-phase Mycoplasma pulmonis MpUR1.1 assessed as viable cell count after 2 hrs relative to control. It is filed as functional. As to conditions: Mycoplasmopsis pulmonis. The method in brief:
as §2

In experiment [6] the test system is Mycoplasma pulmonis. The experiment in a line: Antibacterial activity against 10^6 CFU/ml log-phase Mycoplasma pulmonis MpUR1.1 assessed as viable cell count at 6.25 uM after 24 hrs relative to control. Format: functional, Mycoplasmopsis pulmonis. In a few lines: as §2
In experiment [7] the test system is Mycoplasma pulmonis. The experiment in a line: Antibacterial activity against 10^6 CFU/ml Mycoplasma pulmonis MpUR1.1 assessed as viable cell count after 24 hrs. The note with it: Mycoplasmopsis pulmonis. Format: functional. The method in brief:
as §1

The subject of experiment [8] is Mycoplasma pulmonis. Kind of experiment: Antibacterial activity against 10^6 CFU/ml log-phase Mycoplasma pulmonis MpUR1.1 assessed as viable cell count at 0.4 uM after 1 hr relative to control. It is filed as functional, Mycoplasmopsis pulmonis. In a few lines:
as §2

Experiment [9] has as its system Mycoplasma pulmonis. Kind of experiment: Antibacterial activity against 10^6 CFU/ml log-phase Mycoplasma pulmonis MpUR1.1 assessed as viable cell count at 0.4 uM after 24 hrs relative to control. Format: functional, Mycoplasmopsis pulmonis. In a few lines:
as §2

The test system of experiment [10] is Mycoplasma pulmonis. Kind of experiment: Antibacterial activity against 10^6 CFU/ml log-phase Mycoplasma pulmonis MpUR1.1 assessed as viable cell count at 25 uM after 1 hr relative to control. It is filed as functional, Mycoplasmopsis pulmonis. The method in brief:
as §2

In experiment [11] the test system is Mycoplasma pulmonis. Kind of experiment: Antibacterial activity against 10^6 CFU/ml log-phase Mycoplasma pulmonis MpUR1.1 assessed as viable cell count at 25 uM after 24 hrs relative to control. Format: functional, Mycoplasmopsis pulmonis. The method in brief: as §2
The subject of experiment [12] is Mycoplasma pulmonis. Kind of experiment: Antibacterial activity against 10^6 CFU/ml log-phase Mycoplasma pulmonis MpUR1.1 assessed as viable cell count at 3.12 uM after 1 hr relative to control. It is filed as functional, Mycoplasmopsis pulmonis. In a few lines: as §2
The subject of experiment [13] is Mycoplasma pulmonis. The experiment in a line: Antibacterial activity against 10^6 CFU/ml log-phase Mycoplasma pulmonis MpUR1.1 assessed as viable cell count at 3.12 uM after 24 hrs relative to control. Format: functional, Mycoplasmopsis pulmonis. In a few lines: as §2

≈ marks a conversion by molar mass, not a printed value. Calls of active or inactive are those of the source. Starred links: 1 amine or outer side, 2 acyl side, 3 side chain; linkers in the order of their positions; H or OH if unused. Positions of bridges follow the written chain, without caps; N, C: chain ends. Non-standard residues stand in square brackets, D forms with d. Residues, ends and D or L forms follow the SMILES beside them. X1 = CC(C)CCCCCCCCC[C@H](CC(=O)[*:1])O[*:2]; Orn = NCCC[C@H](N)C(=O)O

Compound `CC(=O)NC(C)(C)C(=O)N1CCC[C@H]1C(=O)NC(C)(C)C(=O)N[C@@H](C)C(=O)NC(C)(C)C(=O)N[C@@H](C)C(=O)N[C@@H](CCC(N)=O)C(=O)NC(C)(C)C(=O)N[C@H](C(=O)NC(C)(C)C(=O)NCC(=O)N[C@@H](CC(C)C)C(=O)NC(C)(C)C(=O)N1CCC[C@H]1C(=O)N[C@H](C(=O)NC(C)(C)C(=O)NC(C)(C)C(=O)N[C@@H](CCC(=O)O)C(=O)N[C@@H](CCC(N)=O)C(=O)N[C@H](CO)Cc1ccccc1)C(C)C)C(C)C` [ALAMETHICIN] came in with a minimal inhibitory concentration (MIC) in experiment [1] of 12.3 mg/L (≈ 6.26 µM). Moreover, the minimal bactericidal concentration (MBC) in [2] is 49.1 mg/L (≈ 25 µM). In addition, the Ratio in experiment [3] is listed as 2. Moreover, the figures for the Activity in experiment [4] and in experiment [6] were 31% and 0%, respectively. Moreover, in experiment [5], the outcome was Active.
On to `CCN1CCN(c2cc3c(cc2F)c(=O)c(C(=O)O)cn3C2CC2)CC1` [ENROFLOXACIN], for which the MBC in experiment [7] stood at 0.29 mg/L (≈ 0.807 µM). The compound also yielded an MIC in [1] of 0.14 mg/L (≈ 0.39 µM). In experiment [3], the Ratio came out at 2. For the same compound, the Activity worked out at 89% in experiment [8] and 0.22% in experiment [9]. The outcome in experiment [5] was Active.
Turning to `CC(C)CCCCCCCCC[C@@H]1CC(=O)N[C@@H](CCC(=O)O)C(=O)N[C@@H](CC(C)C)C(=O)N[C@H](CC(C)C)C(=O)N[C@@H](C(C)C)C(=O)N[C@@H](CC(=O)O)C(=O)N[C@H](CC(C)C)C(=O)N[C@@H](CC(C)C)C(=O)O1` [SURFACTIN] (EL[dL]VD[dL]L; linker N-C via X1), in [1], the minimum inhibitory concentration (MIC) worked out at 25.9 mg/L (≈ 25 µM). Also, in experiment [2], the MBC stood at 104 mg/L (≈ 100 µM). Further, the Ratio in [3] is reported as 2. Moreover, the figures for the Activity in experiment [10] and in experiment [11] were 43% and 0.08%, respectively. The outcome in [5] was Active.
For `CCCCCC[C@H]1OC(=O)CNC(=O)[C@H]([C@H](C)O)NC(=O)[C@H](CO)NC(=O)[C@H]([C@H](C)CC)NC(=O)[C@H](CC(C)C)N(C)C(=O)[C@@H]1C`, inhibition of growth in experiment [1] (MIC) required 0.26 mg/L (≈ 0.396 µM). For the same compound, in [2], the MBC stood at 8.2 mg/L (≈ 12.5 µM). In addition, in experiment [3], the Ratio was determined as 31. The results for the Activity in [8] and in experiment [9] were 68% and 0.05%, respectively. For the same compound, the outcome in experiment [5] was Active.
In experiment [1], `CC(C)C[C@@H]1NC(=O)[C@H](CCCN)NC(=O)[C@H](C(C)C)NC(=O)[C@@H]2CCCN2C(=O)[C@@H](Cc2ccccc2)NC(=O)[C@H](CC(C)C)NC(=O)[C@H](CCCN)NC(=O)[C@H](C(C)C)NC(=O)[C@@H]2CCCN2C(=O)[C@@H](Cc2ccccc2)NC1=O` [GRAMICIDIN S] (cyclo(L[dF]PV[Orn]L[dF]PV[Orn])) returned an MIC of 3.6 mg/L (≈ 3.15 µM). For the same compound, the minimum bactericidal concentration (MBC) in experiment [2] came out at 7.1 mg/L (≈ 6.22 µM). In addition, the Ratio in experiment [3] worked out at 2. The results for the Activity in experiment [12] and in [13] were 98% and 0.16%, respectively. In addition, the result in [5] was Active.

The MIC is the lowest concentration found to suppress growth. Read a low MIC as a more susceptible organism. What is called MBC is the smallest concentration meeting the test's criterion for killing.
